# In paper PMC6587326 (Obesity Science & Practice, 2019):
# Assays:
# [1] = Insulin absorption upon s.c. neck dosing in HFD and LFD rats; type: in vivo, Male Sprague Dawley rats; conditions: 12 nmol, HFD n = 22, LFD n = 10, p < 0.01
# Procedure, shortened: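 Rats aged 33–34 weeks, fed a high-fat (60% fat to 22 weeks, then 45%) or low-fat (10% fat) diet from weaning, received 12 nmol test insulin (20 μL) s.c. in the neck. Sublingual-vein blood was drawn at 5, 15 and 60 min, and plasma levels were measured by luminescent oxygen channelling immunoassay. Each rat was dosed five times; mean ± SEM.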
# [2] = type: in vivo, Male Sprague Dawley rats; conditions: anaesthetized rats, s.c. 20 μL insulin aspart/iomeprol 80/20; p < 0.001
# Procedure, shortened: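 Male rats on a high-fat diet (60% fat from weaning to 22 weeks, then 45%) or a low-fat diet (10% fat), aged 36–38 weeks, were isoflurane-anaesthetized. They received 20 μL test insulin mixed 80/20 with iomeprol s.c. in the neck or flank. μCT scans ran to 13 min (neck) or 17 min (flank). Tail blood was taken at 5 and 15 min and measured by luminescent oxygen channelling immunoassay. Three (neck) or four (flank) repeats per rat; mean ± SEM.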
substance,measurement,setting,value
insulin aspart,"area under the curve (AUC0–60 min), HFD compared with LFD group",[1],reduced
same,"mean insulin concentration at 5 and 15 min, flank compared with neck dosing",[2],significantly lower
